# Data published in ChEMBL document CHEMBL2203031, “Inhibitors of the NAD(+)-Dependent Protein Desuccinylase and Demalonylase Sirt5” (ACS Med Chem Lett, 2012).
# Activity calls are given as the source filed them. No cut-off for these calls is given here.
# How the values were obtained:
# [1] = target: NAD-dependent protein deacylase sirtuin-5, mitochondrial (Homo sapiens, UniProt Q9NXA8); assay: Inhibition of SIRT5 using ZK(suc)A substrate after 1 hr by homogeneous fluorescence assay
# Method in brief: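 Recombinant Sirt5 reacted with 200 µM succinyl-lysine AMC substrate ZK(s)A and 500 µM NAD+ in pH 8.0 Tris buffer (130 mM NaCl, 3 mM KCl, 1 mM MgCl2, 0.1% PEG8000) with DMSO <2%. Ran 1 h at 37 °C, then trypsin for 2 min at 37 °C. Conversion without inhibitor set to 4–10%. Inhibition calculated against DMSO control, at least two independent runs; IC50 from curve fit.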
# [2] = target: T1, NAD-dependent protein deacetylase sirtuin-2 (Homo sapiens, UniProt Q8IXJ6); assay: Inhibition of recombinant SIRT2 using ZMAL substrate after 4 hrs by homogeneous fluorescence assay
# T1 sequence (Q8IXJ6 whole entry): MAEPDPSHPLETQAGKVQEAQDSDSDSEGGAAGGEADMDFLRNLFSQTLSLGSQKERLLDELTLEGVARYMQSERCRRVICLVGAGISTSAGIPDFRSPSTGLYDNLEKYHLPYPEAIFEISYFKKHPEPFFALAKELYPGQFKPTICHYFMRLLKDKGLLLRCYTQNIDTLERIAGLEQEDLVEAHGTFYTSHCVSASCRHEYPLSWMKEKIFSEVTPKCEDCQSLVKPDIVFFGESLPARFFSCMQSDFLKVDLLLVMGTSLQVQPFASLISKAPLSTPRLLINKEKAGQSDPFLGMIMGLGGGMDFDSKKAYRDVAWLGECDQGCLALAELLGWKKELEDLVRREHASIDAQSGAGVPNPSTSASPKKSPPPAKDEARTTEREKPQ
# [3] = target: T2, NAD-dependent protein deacetylase sirtuin-1 (Homo sapiens, UniProt Q96EB6); assay: Inhibition of recombinant SIRT1 using ZMAL substrate after 4 hrs by homogeneous fluorescence assay
# T2 sequence (Q96EB6 whole entry): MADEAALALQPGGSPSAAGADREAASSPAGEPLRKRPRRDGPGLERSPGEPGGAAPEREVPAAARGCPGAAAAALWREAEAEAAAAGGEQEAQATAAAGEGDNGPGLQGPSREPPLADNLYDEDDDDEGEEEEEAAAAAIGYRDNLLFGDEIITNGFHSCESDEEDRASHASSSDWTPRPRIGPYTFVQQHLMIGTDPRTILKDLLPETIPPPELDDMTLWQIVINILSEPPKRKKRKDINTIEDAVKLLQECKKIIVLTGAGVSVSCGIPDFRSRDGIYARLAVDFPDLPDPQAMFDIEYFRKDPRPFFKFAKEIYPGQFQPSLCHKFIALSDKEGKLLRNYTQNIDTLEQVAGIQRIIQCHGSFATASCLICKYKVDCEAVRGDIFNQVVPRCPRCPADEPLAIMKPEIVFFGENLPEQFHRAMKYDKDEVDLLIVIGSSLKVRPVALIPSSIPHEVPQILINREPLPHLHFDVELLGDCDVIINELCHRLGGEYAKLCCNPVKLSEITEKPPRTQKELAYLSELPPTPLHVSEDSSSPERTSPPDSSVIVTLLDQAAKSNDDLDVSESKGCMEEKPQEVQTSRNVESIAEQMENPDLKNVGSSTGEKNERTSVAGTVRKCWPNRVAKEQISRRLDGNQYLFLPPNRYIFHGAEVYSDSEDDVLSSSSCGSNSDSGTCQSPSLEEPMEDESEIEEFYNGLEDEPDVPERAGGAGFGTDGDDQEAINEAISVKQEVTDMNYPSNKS
# [4] = target: T3, NAD-dependent protein deacetylase sirtuin-3, mitochondrial (Homo sapiens) (UniProt Q9NTG7); assay: Inhibition of recombinant SIRT3 using ZMAL substrate at 50 uM after 4 hrs by homogeneous fluorescence assay
# T3 sequence (whole entry): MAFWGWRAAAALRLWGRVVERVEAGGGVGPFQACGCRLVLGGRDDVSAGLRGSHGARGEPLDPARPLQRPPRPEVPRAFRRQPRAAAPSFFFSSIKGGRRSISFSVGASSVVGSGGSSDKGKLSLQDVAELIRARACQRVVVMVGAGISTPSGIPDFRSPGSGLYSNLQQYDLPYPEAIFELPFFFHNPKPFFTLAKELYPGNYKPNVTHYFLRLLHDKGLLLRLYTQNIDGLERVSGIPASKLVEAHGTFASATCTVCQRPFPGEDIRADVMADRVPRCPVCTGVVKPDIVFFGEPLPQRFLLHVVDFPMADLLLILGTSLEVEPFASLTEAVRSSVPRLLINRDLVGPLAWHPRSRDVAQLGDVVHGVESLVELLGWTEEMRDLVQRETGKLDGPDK
# Method in brief: (§1)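 Recombinant Sirt1, Sirt2 or Sirt3 incubated with 10.5 µM ZMAL and 500 µM NAD+ in pH 8.0 Tris buffer (137 mM NaCl, 2.7 mM KCl, 1 mM MgCl2) containing 5% DMSO. Ran 4 h at 37 °C, then trypsin developer with 8 mM nicotinamide for 20 min at 37 °C. Fluorescence at Ex 390/Em 460 nm. Conversion without inhibitor held at 10–30%. Inhibition calculated versus DMSO control, at least three independent runs; IC50 by curve fitting.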
# [5] = target: T4, NAD-dependent protein deacetylase sirtuin-3, mitochondrial (Homo sapiens, UniProt Q9NTG7); assay: Inhibition of recombinant SIRT3 using ZMAL substrate after 4 hrs by homogeneous fluorescence assay
# T4 sequence (Q9NTG7 whole entry): T3 sequence (whole entry)
# [6] = target: T5, NAD-dependent protein deacetylase sirtuin-2 (Homo sapiens) (UniProt Q8IXJ6); assay: Inhibition of recombinant SIRT2 using ZMAL substrate at 50 uM after 4 hrs by homogeneous fluorescence assay; method in brief: as §1
# T5 sequence (whole entry): T1 sequence (Q8IXJ6 whole entry)
# NAD-dependent protein deacylase sirtuin-5, mitochondrial, sequence (Q9NXA8 whole entry): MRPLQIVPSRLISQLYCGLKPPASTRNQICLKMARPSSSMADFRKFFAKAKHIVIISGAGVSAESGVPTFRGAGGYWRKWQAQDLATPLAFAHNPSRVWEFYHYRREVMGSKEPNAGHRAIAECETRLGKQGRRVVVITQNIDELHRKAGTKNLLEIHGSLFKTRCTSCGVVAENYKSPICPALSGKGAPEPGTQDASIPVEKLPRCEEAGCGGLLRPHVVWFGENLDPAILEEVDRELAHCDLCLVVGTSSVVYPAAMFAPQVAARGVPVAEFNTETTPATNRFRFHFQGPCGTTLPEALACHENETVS
Compound,IC50 ([1]; read-out: IC50),IC50 [2],IC50 ([3]; read-out: IC50),inhibition [4],further results
O=c1[nH]c(=S)[nH]c(-c2ccccc2)c1Cc1c(O)ccc2ccccc12 [CAMBINOL],42.5 µM,–,–,–,–
COc1ccc2c(C=C3C(=O)NC(=S)NC3=O)cccc2c1,22.4 µM,11.7 µM,6 µM,–,–
O=C1NC(=S)NC(=O)C1=Cc1c[nH]c2ccccc12,46.5 µM,20.3 µM,5.9 µM,14%,–
CCN1C(=O)/C(=C/c2ccc(OCc3ccccc3)cc2)C(=O)NC1=S,12.9 µM,14.4 µM,53.2 µM,25%,–
O=C1NC(=S)NC(=O)C1=Cc1ccc(-c2ccccc2)cc1,30 µM,–,50.5 µM,–,IC50 ([5]; read-out: IC50): 40.3 µM
O=C1NC(=S)NC(=O)C1=Cc1ccc(OCc2ccccc2)cc1,12.6 µM,9.8 µM,10.5 µM,–,–
CS(=O)(=O)O.Cn1cc(C2=C(c3cn(CCCSC(=N)N)c4ccccc34)C(=O)NC2=O)c2ccccc21,–,–,–,–,IC50 [1]: Not Active
O=C1NC(=S)NC(=O)C1=Cc1ccc(OCc2ccc(Br)cc2)cc1,6.2 µM,3.4 µM,9.9 µM,–,–
C=CCN1C(=O)/C(=C/c2ccc(OCc3ccccc3)cc2)C(=O)NC1=S,67.3 µM,–,36.8 µM,13%,inhibition [6]: inactive
O=C1NC(=S)NC(=O)C1=Cc1ccc(-c2cccc(Cl)c2Cl)o1,3.6 µM,10.4 µM,3.4 µM,30%,–
C=CCN1C(=O)/C(=C/c2ccc(-c3cccc(Cl)c3Cl)o2)C(=O)NC1=S,2.3 µM,9.7 µM,5.3 µM,41%,–
CN1C(=O)/C(=C/c2c[nH]c3ccccc23)C(=O)NC1=S,27 µM,–,42.4 µM,17%,inhibition [6]: 20%
NC(=O)C1CCCc2c1[nH]c1ccc(Cl)cc21 (stereo not given),–,–,–,–,IC50 [1]: Not Active
CC(C)c1ccc(C=C2C(=O)NC(=S)NC2=O)cc1,39.4 µM,14.7 µM,12.4 µM,13%,–
CCN1C(=O)/C(=C/c2c[nH]c3ccccc23)C(=O)NC1=S,55.9 µM,–,89.3 µM,inactive,inhibition [6]: 10%
O=C1CC(c2ccccc2)c2c(ccc3cc(Br)ccc23)O1 (stereo not given),–,1 µM,–,–,IC50 [1]: Not Active; IC50 [5]: Not Active; IC50 [3]: Not Active
CN1C(=O)/C(=C/c2ccc(OCc3ccccc3)cc2)C(=O)NC1=S,17.8 µM,10 µM,56.5 µM,22%,–
COc1cc(C=C2C(=O)NC(=S)NC2=O)ccc1OCc1ccccc1Cl,12.4 µM,7.5 µM,6.7 µM,–,–
Cc1ccc(C(=O)Nc2ccc(S(=O)(=O)O)c3cc(S(=O)(=O)O)cc(S(=O)(=O)O)c23)cc1NC(=O)c1cccc(NC(=O)Nc2cccc(C(=O)Nc3cc(C(=O)Nc4ccc(S(=O)(=O)O)c5cc(S(=O)(=O)O)cc(S(=O)(=O)O)c45)ccc3C)c2)c1 [SURAMIN],–,1.1 µM,–,–,IC50 [5]: Not Active
CC(NC(=O)c1ccccc1/N=C/c1c(O)ccc2ccccc12)c1ccccc1 (stereo not given) [SIRTINOL],48.9 µM,–,–,24%,–
O=C1NC(=S)NC(=O)C1=Cc1cn(Cc2ccccc2)c2ccccc12,16.6 µM,–,28.4 µM,–,inhibition [6]: 20%
